Measurements as given in ChEMBL document CHEMBL3244414, “Structure-activity relationships among the O-acyl derivatives of leucomycin. Correlation of minimal inhibitory concentrations with binding to Escherichia coli ribosomes” (J Med Chem, 1977).
Converted amounts (≈) assume the structure as drawn.

Key:
Staphylococcus aureus = assay: Antimicrobial activity against Staphylococcus aureus ATCC 6538P by agar dilution method; assay type: functional
Method in brief: (§1)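 Read-out is the minimal inhibitory concentration, found by agar dilution against the named strain.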

Bacillus spizizenii = assay: Antimicrobial activity against Bacillus subtilis ATCC 6633 by agar dilution method; assay type: functional; method in brief: as §1
Klebsiella pneumoniae = assay: Antimicrobial activity against Klebsiella pneumoniae ATCC 10031 by agar dilution method; assay type: functional; method in brief: as §1
[1] = target: Bacterial 70S ribosome (Bacteria) (UniProt P0A7V0+P60723+P0AG67+P0A7R5+P0A7R9+P0A7S3+P0A7S9+P0AG59+P0ADZ4+P0A7T3+P0AG63+P0A7T7+P0A7U3+P0A7U7+P68679+P0A7V3+P0A7V8+P0A7W1+P02358+P02359+P0A7W7+P0A7X3+P0A7J3+P0A7J7+P0AA10+P0ADY3+P02413+P0ADY7+P0AG44+P0C018+P0A7K6+P0A7L0+P0A7L3+P0AG48+P61175+P0ADZ0+P60624+P68919+P0A7L8+P0A7M2+P0A7M6+P60422+P0AG51+P0A7N1+P0A7M9+P0A7N4+P0A7N9+P0A7P5+P0A7Q1+Q2EEQ2+P0A7Q6+P60438+P62399+P0AG55+P0A7K2); assay: (§2) Displacement of [14C]erythromycin from Escherichia coli ribosomes after 30 mins by scintillation spectrometer analysis
Method in brief: (§3)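 NH4Cl-washed E. coli ribosomes with [14C]erythromycin A and varied competitor concentrations in 0.01 M Tris-HCl pH 7.2, 0.1 M KCl, 0.004 M MgCl2, 0.01 M NH4Cl. Incubated 30 min at 24 °C, stopped by dilution in cold Tris/KCl/MgCl2 buffer, membrane-filtered, washed three times, dried, scintillation counted. Reports the concentration giving 50% inhibition of binding.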

Bacterial 70S ribosome = assay: as §2; method in brief: as §3
[2] = Staphylococcus aureus, ATCC 6538P, read-out: MIC
[3] = Bacillus spizizenii, ATCC 6633, read-out: MIC
[4] = Klebsiella pneumoniae, ATCC 10031, read-out: MIC

| SMILES | MIC (Staphylococcus aureus; [2]) [mg/L] | MIC (Bacillus spizizenii; [3]) [mg/L] | MIC (Klebsiella pneumoniae; [4]) [mg/L] | pK50 [1] | IC50 (Bacterial 70S ribosome) [µM] | MIC (Staphylococcus aureus) [mg/L] | MIC (Bacillus spizizenii) [mg/L] | MIC (Klebsiella pneumoniae) [mg/L] |
| --- | --- | --- | --- | --- | --- | --- | --- | --- |
| CCCC(=O)O[C@H]1[C@H](C)O[C@@H](O[C@H]2[C@H](N(C)C)[C@@H](OC(C)=O)[C@H](O[C@H]3[C@@H](CC=O)C[C@@H](C)[C@@H](O)/C=C/C=C/C[C@@H](C)OC(=O)C[C@@H](OC(C)=O)[C@@H]3OC)O[C@@H]2C)C[C@@]1(C)O | 0.8 (≈ 0.935 µM) | 0.8 (≈ 0.935 µM) | 100 (≈ 117 µM) | 4.7 | 20.9 | – | – | – |
| CCCC(=O)O[C@H]1[C@H](C)O[C@@H](O[C@H]2[C@H](N(C)C)[C@@H](O)[C@H](O[C@H]3[C@@H](CC=O)C[C@@H](C)[C@@H](OC(C)=O)/C=C/C=C/C[C@@H](C)OC(=O)C[C@@H](OC(C)=O)[C@@H]3OC)O[C@@H]2C)C[C@@]1(C)O | 1.6 (≈ 1.87 µM) | 0.8 (≈ 0.935 µM) | 100 (≈ 117 µM) | 5.7 | 2.2 | – | – | – |
| CCCC(=O)O[C@H]1/C=C/C=C/C[C@@H](C)OC(=O)C[C@@H](O)[C@H](OC)[C@@H](O[C@@H]2O[C@H](C)[C@@H](O[C@H]3C[C@@](C)(O)[C@@H](OC(=O)CCC)[C@H](C)O3)[C@H](N(C)C)[C@H]2O)[C@@H](CC=O)C[C@H]1C | 1.6 (≈ 1.9 µM) | 1.6 (≈ 1.9 µM) | 50 (≈ 59.4 µM) | 6 | 0.9 | – | – | – |
| CCCC(=O)O[C@H]1[C@H](C)O[C@@H](O[C@H]2[C@H](N(C)C)[C@@H](O)[C@H](O[C@H]3[C@@H](CC=O)C[C@@H](C)[C@@H](OC(C)=O)/C=C/C=C/C[C@@H](C)OC(=O)C[C@@H](O)[C@@H]3OC)O[C@@H]2C)C[C@@]1(C)O | 1.6 (≈ 1.97 µM) | 0.4 (≈ 0.491 µM) | 25 (≈ 30.7 µM) | 6.1 | 0.9 | – | – | – |
| CO[C@@H]1[C@@H](O[C@@H]2O[C@H](C)[C@@H](O[C@H]3C[C@@](C)(O)[C@@H](OC(=O)CC(C)C)[C@H](C)O3)[C@H](N(C)C)[C@H]2O)[C@@H](CC=O)C[C@@H](C)[C@@H](O)/C=C/C=C/C[C@@H](C)OC(=O)C[C@H]1O (stereo in doubt; 2) [KITASAMYCIN] | – | – | – | 6 | 1 | 1.6 (≈ 2.04 µM) | 0.4 (≈ 0.509 µM) | 25 (≈ 31.8 µM) |
| CC[C@H]1OC(=O)[C@H](C)[C@@H](O[C@H]2C[C@@](C)(OC)[C@@H](O)[C@H](C)O2)[C@H](C)[C@@H](O[C@@H]2O[C@H](C)C[C@H](N(C)C)[C@H]2O)[C@](C)(O)C[C@@H](C)C(=O)[C@H](C)[C@@H](O)[C@]1(C)O [ERYTHROMYCIN] | 0.4 (≈ 0.545 µM) | 0.2 (≈ 0.273 µM) | 6.3 (≈ 8.58 µM) | 6.1 | 0.75 | – | – | – |
| CCCC(=O)O[C@H]1[C@H](C)O[C@@H](O[C@H]2[C@H](N(C)C)[C@@H](OC(=O)CC)[C@H](O[C@H]3[C@@H](CC=O)C[C@@H](C)[C@@H](O)/C=C/C=C/C[C@@H](C)OC(=O)C[C@@H](O)[C@@H]3OC)O[C@@H]2C)C[C@@]1(C)O | 0.8 (≈ 0.966 µM) | 1.6 (≈ 1.93 µM) | 12.5 (≈ 15.1 µM) | 4.9 | 13.8 | – | – | – |
| CCCC(=O)O[C@H]1[C@H](C)O[C@@H](O[C@H]2[C@H](N(C)C)[C@@H](O)[C@H](O[C@H]3[C@@H](CC=O)C[C@@H](C)[C@@H](OC(=O)CCl)/C=C/C=C/C[C@@H](C)OC(=O)C[C@@H](O)[C@@H]3OC)O[C@@H]2C)C[C@@]1(C)O | 1.6 (≈ 1.89 µM) | 0.4 (≈ 0.471 µM) | 25 (≈ 29.5 µM) | 6 | 0.9 | – | – | – |
| CO[C@@H]1[C@@H](O[C@@H]2O[C@H](C)[C@@H](O[C@H]3C[C@@](C)(O)[C@@H](OC(=O)CC(C)C)[C@H](C)O3)[C@H](N(C)C)[C@H]2O)[C@@H](CC=O)C[C@@H](C)[C@@H](OC(C)=O)/C=C/C=C/C[C@@H](C)OC(=O)C[C@H]1O | 1.6 (≈ 1.93 µM) | 0.8 (≈ 0.966 µM) | 50 (≈ 60.4 µM) | 6 | 1.1 | – | – | – |
| CO[C@@H]1[C@@H](O[C@@H]2O[C@H](C)[C@@H](O[C@H]3C[C@@](C)(O)[C@@H](OC(C)=O)[C@H](C)O3)[C@H](N(C)C)[C@H]2O)[C@@H](CC=O)C[C@@H](C)[C@@H](OC(C)=O)/C=C/C=C/C[C@@H](C)OC(=O)C[C@H]1O | 6.3 (≈ 8.02 µM) | 3.1 (≈ 3.94 µM) | 50 (≈ 63.6 µM) | 5.7 | 2.1 | – | – | – |
| CCCC(=O)O[C@H]1[C@H](C)O[C@@H](O[C@H]2[C@H](N(C)C)[C@@H](O)[C@H](O[C@H]3[C@@H](CC=O)C[C@@H](C)[C@@H](OC(=O)CC)/C=C/C=C/C[C@@H](C)OC(=O)C[C@@H](O)[C@@H]3OC)O[C@@H]2C)C[C@@]1(C)O | 1.6 (≈ 1.93 µM) | 0.8 (≈ 0.966 µM) | 50 (≈ 60.4 µM) | 5.8 | 1.7 | – | – | – |
| CO[C@@H]1[C@@H](O[C@@H]2O[C@H](C)[C@@H](O[C@H]3C[C@@](C)(O)[C@@H](OC(=O)CC(C)C)[C@H](C)O3)[C@H](N(C)C)[C@H]2OC(=O)CCC(=O)O)[C@@H](CC=O)C[C@@H](C)[C@@H](O)/C=C/C=C/C[C@@H](C)OC(=O)C[C@H]1OC(C)=O | 1.6 (≈ 1.72 µM) | 1.6 (≈ 1.72 µM) | 25 (≈ 26.9 µM) | 5.5 | 3.5 | – | – | – |
| CCCC(=O)O[C@H]1/C=C/C=C/C[C@@H](C)OC(=O)C[C@@H](OC(C)=O)[C@H](OC)[C@@H](O[C@@H]2O[C@H](C)[C@@H](O[C@H]3C[C@@](C)(O)[C@@H](OC(=O)CC(C)C)[C@H](C)O3)[C@H](N(C)C)[C@H]2O)[C@@H](CC=O)C[C@H]1C | 3.1 (≈ 3.45 µM) | 1.6 (≈ 1.78 µM) | 100 (≈ 111 µM) | 5.7 | 1.9 | – | – | – |
| CCC(=O)O[C@H]1/C=C/C=C/C[C@@H](C)OC(=O)C[C@@H](O)[C@H](OC)[C@@H](O[C@@H]2O[C@H](C)[C@@H](O[C@H]3C[C@@](C)(O)[C@@H](OC(=O)C(C)CC)[C@H](C)O3)[C@H](N(C)C)[C@H]2O)[C@@H](CC=O)C[C@H]1C (some centres undefined) | 1.6 (≈ 1.9 µM) | 0.8 (≈ 0.95 µM) | 50 (≈ 59.4 µM) | 5.8 | 1.7 | – | – | – |
| CO[C@@H]1[C@@H](O[C@@H]2O[C@H](C)[C@@H](O[C@H]3C[C@@](C)(O)[C@@H](OC(=O)CC(C)C)[C@H](C)O3)[C@H](N(C)C)[C@H]2O)[C@@H](CC=O)C[C@@H](C)[C@@H](OC(=O)C(Cl)Cl)/C=C/C=C/C[C@@H](C)OC(=O)C[C@H]1OC(C)=O | 1.6 (≈ 1.7 µM) | 0.8 (≈ 0.852 µM) | 50 (≈ 53.3 µM) | 5.9 | 1.4 | – | – | – |
| CCCC(=O)O[C@H]1[C@H](C)O[C@@H](O[C@H]2[C@H](N(C)C)[C@@H](O)[C@H](O[C@H]3[C@@H](CC=O)C[C@@H](C)[C@@H](OC(=O)C(Cl)Cl)/C=C/C=C/C[C@@H](C)OC(=O)C[C@@H](O)[C@@H]3OC)O[C@@H]2C)C[C@@]1(C)O | 1.6 (≈ 1.81 µM) | 1.6 (≈ 1.81 µM) | 25 (≈ 28.3 µM) | 5.9 | 1.3 | – | – | – |
| CCCC(=O)O[C@H]1[C@H](C)O[C@@H](O[C@H]2[C@H](N(C)C)[C@@H](O)[C@H](O[C@H]3[C@@H](CC=O)C[C@@H](C)[C@@H](O)/C=C/C=C/C[C@@H](C)OC(=O)C[C@@H](OC(C)=O)[C@@H]3OC)O[C@@H]2C)C[C@@]1(C)O | 0.8 (≈ 0.983 µM) | 1.6 (≈ 1.97 µM) | 50 (≈ 61.4 µM) | 5.9 | 1.2 | – | – | – |
| CCC(=O)O[C@H]1/C=C/C=C/C[C@@H](C)OC(=O)C[C@@H](O)[C@H](OC)[C@@H](O[C@@H]2O[C@H](C)[C@@H](O[C@H]3C[C@@](C)(O)[C@@H](O)[C@H](C)O3)[C@H](N(C)C)[C@H]2O)[C@@H](CC=O)C[C@H]1C | 6.3 (≈ 8.31 µM) | 3.1 (≈ 4.09 µM) | 100 (≈ 132 µM) | 5.4 | 4 | – | – | – |
| CCC(=O)O[C@H]1[C@H](O[C@H]2[C@@H](CC=O)C[C@@H](C)[C@@H](OC(=O)CC)/C=C/C=C/C[C@@H](C)OC(=O)C[C@@H](OC(C)=O)[C@@H]2OC)O[C@H](C)[C@@H](O[C@H]2C[C@@](C)(O)[C@@H](OC(=O)CC(C)C)[C@H](C)O2)[C@@H]1N(C)C | 6.3 (≈ 6.7 µM) | 6.3 (≈ 6.7 µM) | 100 (≈ 106 µM) | – | > 100 | – | – | – |
